The results in this text go back to publication PMC11224971 (The Oncologist, 2024).

Common to all, as to format: in vivo, human
Data set [1] relates to relapsed or refractory advanced solid tumors harboring deleterious genetic alterations in the DDR pathway. Description: NCI-COG Pediatric MATCH phase II subprotocol. To be noted: 135 mg/m^2/dose BID oral. The method, boiled down: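 Relapsed/refractory pediatric solid tumors (incl. CNS, non-Hodgkin lymphoma, histiocytosis) assigned by centralized tumor sequencing showing a deleterious BRCA1/2, RAD51C/D or ATM alteration, without germline subtraction or LOH analysis. Oral tablets 135 mg/m²/dose (max 225 mg/dose) twice daily, given continuously in 28-day cycles. Primary endpoint was objective response.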

Data set [2] can be described thus: Steady-state pharmacokinetics in plasma, cycle 1 day 8. The method, boiled down:
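Plasma was sampled at steady state on cycle 1, day 8, after oral 135 mg/m²/dose BID. AUCSS was calculated by linear trapezoidal approximation through the day-8 24-hour dosing interval. The 24 h concentration was assumed equal to the predose concentration. CLSS was calculated as dose/AUCSS. Cmax, Tmax and t½ were also reported.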

Data set [3] in a line: Pediatric MATCH arm H: safety and tolerability.

For the compound `O=C(c1cc(Cc2n[nH]c(=O)c3ccccc23)ccc1F)N1CCN(C(=O)C2CC2)CC1` [Olaparib], the “Objective response (complete + partial response)” value in data set [1] (6 patients enrolled) is recorded as “no responses”. In addition, the “Median duration assessments, OS” value in data set [1] (6 patients, 95% CI: 0.8-NA) is reported as 2.5 months (95% CI: 0.8-NA). For the same compound, in data set [1] (Kaplan-Meier, 6 patients, 95% CI: 0.4-NA), the “Median duration assessments, PFS” value was 1.5 months (95% CI: 0.4-NA). The “Response assessment, PD (number of patients, %)” value in data set [1] (RECIST 1.1, 6 patients evaluated for efficacy) is given as 3 (50%). Further, the “Clearance at steady state, mean ± SD” value in data set [2] (dose/AUCSS, dose level 1, 135 mg/m^2 BID oral tablet, n = 3) was found to be 4.1 ± 3.6 L/h/m^2. Moreover, in data set [2] (human, plasma, po, 135 mg/m2), the AUC(0-t) turned out to be 48800 ± 27800 ng·h/mL, the Cmax came to 7500 ± 2700 ng/mL, the time of peak concentration (Tmax) was 1 to 4 h and the half-life was 336 ± 276 min. Besides, the Dose-limiting toxicities entry in data set [3] (2 patients evaluable for DLT, cycle 1, 135 mg/m^2/dose BID) is listed as “no dose-limiting toxicities”. Besides, the “Hematologic toxicity (overall)” value in data set [3] (6 patients evaluable for toxicity, 135 mg/m^2/dose BID) is “Minimal hematologic toxicity”. Moreover, in data set [3] (number of patients, 6 evaluable for toxicity), the “Patients with grade 1/2 anemia” value is reported as 3. Further, the “Allergic reaction leading to removal from study” value in data set [3] (one patient (biallelic tumor loss of ATM), first dose, recurring upon rechallenge) is “acute allergic reaction (hives)”.
